Common to all, as to assay type: cell-based
Test [1] deals with T1, Delta-type opioid receptor (Homo sapiens, UniProt P41143). The test is described as follows: Agonist activity at DOP (unknown origin) expressed in SH-SY5Y cell membranes co-expressing Gbeta1-RGFP protein assessed as induction of G protein activation incubated for 15 mins by BRET assay. In outline: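 Membranes (3 μg protein) from SH-SY5Y cells stably co-expressing delta-RLuc and Gβ1-RGFP, in DPBS. Ligands in PBS–BSA 0.01%, coelenterazine 5 μM final, room temperature. BRET ratio (RGFP 510 nm/RLuc 460 nm CPS minus vehicle) read 15 min after agonist. Efficacy relative to deltorphin A run on every plate; CR versus deltorphin A EC50. Five experiments in duplicate.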
For orientation: BRET reads energy transfer from a luciferase to a nearby fluorophore.

The target in test [2] is T1, Delta-type opioid receptor. The test is described as follows: Agonist activity at DOP (unknown origin) expressed in SH-SY5Y cell membranes co-expressing beta-arrestin2-RGFP protein assessed as induction of beta-arrestin2 activation incubated for 15 mins by BRET assay. In outline: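 Whole SH-SY5Y cells stably co-expressing delta-RLuc and β-arrestin 2-RGFP, plated 24 h earlier (100,000 cells/well), in PBS with MgCl2 0.5 mM and CaCl2 0.9 mM. Coelenterazine 5 μM final added 15 min before reading. BRET ratio read 15 min after agonist at room temperature. Efficacy and CR relative to deltorphin A. Five experiments in duplicate.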

Test [3] concerns the target T2, Mu-type opioid receptor (Homo sapiens, UniProt P35372). The experiment in a line: Agonist activity at MOP (unknown origin) expressed in SH-SY5Y cell membranes co-expressing Gbeta1-RGFP protein assessed as induction of G protein activation incubated for 15 mins by BRET assay.
Test [4] concerns the target T2, Mu-type opioid receptor. The experiment in a line: Agonist activity at MOP (unknown origin) expressed in SH-SY5Y cell membranes co-expressing beta-arrestin2-RGFP protein assessed as induction of beta-arrestin2 activation incubated for 15 mins by BRET assay.
The target of test [5] is T1, Delta-type opioid receptor. The test is described as follows: Bias factor, selectivity for agonist activity at DOP (unknown origin) expressed in SH-SY5Y cell membranes co-expressing beta-arrestin2-RGFP protein assessed as induction of beta-arrestin2 activation to agonist activity at […] cell membranes co-expressing Gbeta1-RGFP protein assessed as induction of G protein activation. As to conditions: […]. A digest of the protocol: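 Concentration–response curves from delta G protein (membrane) and β-arrestin 2 (whole cell) BRET assays fitted to the Black–Leff operational model. Bias factor = Δlog(τ/KA) G protein minus Δlog(τ/KA) β-arrestin 2, with deltorphin A as the unbiased reference. Mean of at least five experiments, with 95% confidence limits.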

The target of test [6] is T3, Nociceptin receptor (Homo sapiens, UniProt P41146). The experiment in a line: Antagonist activity at NOP (unknown origin) expressed in HEK293 cell membranes co-expressing Gbeta1-RGFP protein assessed as reduction in N/OFQ(1-13)-NH2-induced induction of G protein activation pre-incubated for 15 mins before stimulation with N/OFQ(1-13)-NH2 for 15 mins by BRET assay. The following applies: read-out: pA2 (converted).

For test [7], the target named is T3, Nociceptin receptor. The test is described as follows: Agonist activity at NOP (unknown origin) […] assessed as induction of beta-arrestin2 activation incubated for 15 mins by BRET assay.
The target in test [8] is T3, Nociceptin receptor. The experiment in a line: Agonist activity at NOP (unknown origin) expressed in HEK293 cell membranes co-expressing Gbeta1-RGFP protein assessed as induction of G protein activation incubated for 15 mins by BRET assay. In outline:
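Membranes (3 μg protein) from HEK293 cells stably co-expressing NOP-RLuc and Gβ1-RGFP, in DPBS. Coelenterazine 5 μM final; ligands in PBS–BSA 0.01%. BRET ratio (RGFP 510 nm / RLuc 460 nm) read 15 min after agonist, room temperature. Values are vehicle-subtracted stimulated BRET ratio. Mean of five experiments in duplicate.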

For test [9], the target named is T3, Nociceptin receptor. The experiment in a line: Antagonist activity at NOP (unknown origin) expressed in HEK293 cell membranes co-expressing beta-arrestin2-RGFP protein assessed as reduction in N/OFQ(1-13)-NH2-induced induction of beta-arrestin2 activation pre-incubated for 15 mins before stimulation with N/OFQ(1-13)-NH2 for 15 mins by BRET assay. The following applies: read-out: pA2 (converted).

Test [10] addresses T3, Nociceptin receptor. The experiment in a line: Bias factor, selectivity for agonist activity at NOP (unknown origin) expressed in HEK293 cell membranes co-expressing beta-arrestin2-RGFP protein assessed as induction of beta-arrestin2 activation to agonist activity at NOP (unknown origin) expressed in HEK293 cell membranes co-expressing Gbeta1-RGFP protein assessed as induction of G protein activation. In outline:
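Concentration–response curves in the NOP G protein and β-arrestin 2 BRET assays were fitted to the Black–Leff operational model. Mean of at least five experiments with 95% confidence limits.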

The source made the active and inactive calls. The rule behind the calls is not given here. Starred links: 1 amine or outer side, 2 acyl side, 3 side chain; linkers in the order of their positions; H or OH if unused. Positions of bridges follow the written chain, without caps; N, C: chain ends. Non-standard residues stand in square brackets, D forms with d. Residues, ends and D or L forms follow the SMILES beside them. Chains are numbered I, II in the order given. *: point of attachment. X1 = CCCCCCCCCCCCCCCC(=O)NCCCN1C(=O)CC(*)C1=O; X3 = N[C@@H](Cc1ccccc1)CN(CC(=O)[*:2])[*:1]; X2 = O=C1CC([*:1])C(=O)N1CCCC(=O)[*:2]

T1 sequence (P41143 whole entry): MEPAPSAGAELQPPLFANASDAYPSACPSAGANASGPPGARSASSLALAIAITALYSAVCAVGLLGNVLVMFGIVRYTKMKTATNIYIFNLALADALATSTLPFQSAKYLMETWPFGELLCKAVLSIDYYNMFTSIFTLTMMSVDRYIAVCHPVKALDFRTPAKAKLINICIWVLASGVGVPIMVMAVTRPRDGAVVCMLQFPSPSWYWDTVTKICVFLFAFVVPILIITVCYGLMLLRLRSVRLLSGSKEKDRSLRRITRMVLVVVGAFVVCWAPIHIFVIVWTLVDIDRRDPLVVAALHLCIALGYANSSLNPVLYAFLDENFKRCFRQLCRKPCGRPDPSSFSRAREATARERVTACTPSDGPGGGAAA
T2 sequence (P35372 whole entry): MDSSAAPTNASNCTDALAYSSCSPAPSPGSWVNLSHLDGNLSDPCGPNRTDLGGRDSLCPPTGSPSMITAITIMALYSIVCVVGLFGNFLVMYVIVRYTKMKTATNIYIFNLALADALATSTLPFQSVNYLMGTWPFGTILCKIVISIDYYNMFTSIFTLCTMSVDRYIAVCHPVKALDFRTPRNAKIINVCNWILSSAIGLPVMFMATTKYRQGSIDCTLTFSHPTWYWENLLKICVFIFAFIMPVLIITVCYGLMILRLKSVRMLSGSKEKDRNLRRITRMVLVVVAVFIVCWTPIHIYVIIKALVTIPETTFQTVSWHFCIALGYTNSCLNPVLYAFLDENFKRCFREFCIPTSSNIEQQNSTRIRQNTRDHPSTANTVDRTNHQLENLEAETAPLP
T3 sequence (P41146 whole entry): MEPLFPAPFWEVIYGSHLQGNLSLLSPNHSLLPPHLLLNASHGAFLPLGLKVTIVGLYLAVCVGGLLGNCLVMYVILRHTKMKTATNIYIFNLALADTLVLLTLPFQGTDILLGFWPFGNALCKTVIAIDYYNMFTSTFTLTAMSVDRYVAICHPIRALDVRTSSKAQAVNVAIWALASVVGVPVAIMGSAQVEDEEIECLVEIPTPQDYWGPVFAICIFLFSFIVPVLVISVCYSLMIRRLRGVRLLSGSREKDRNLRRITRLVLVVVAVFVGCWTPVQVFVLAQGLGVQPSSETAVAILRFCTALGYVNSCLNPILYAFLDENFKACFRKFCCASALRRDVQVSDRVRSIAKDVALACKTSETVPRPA

With `CCCCCCCCCCCCCCCC(=O)NCCCN1C(=O)CC(SC[C@H](NC(=O)[C@H](CO)NC(=O)[C@@H]2CCCN2C(=O)[C@H](Cc2ccc(O)cc2)NC(=O)CNC(=O)[C@H](Cc2ccccc2)NC(=O)[C@@H](C)NC(=O)[C@@H](N)Cc2ccc(O)cc2)C(N)=O)C1=O` (stereo partly specified), the EC50 in test [1] was 58.9 nM; in [2], 617 nM; in test [3] it was 1.45 nM; in [4], 11 nM.

Turning to `CCCCCCCCCCCCCCCC(=O)NCCCN1C(=O)CC(SC[C@H](NC(=O)[C@H](CC(C)C)NC(=O)[C@H](Cc2ccccc2)NC(=O)CNC(=O)CNC(=O)[C@@H](N)Cc2ccc(O)cc2)C(N)=O)C1=O` (stereo partly specified) (H-YGGFLC(X1)-NH2), the concentration for a half-maximal effect (EC50) in [1] is 8.13 nM; in [2], 132 nM; in [3], 4.07 nM; in [4], 229 nM. Further, in test [5], the Selectivity ratio came to 1.7.

For the molecule `CSCC[C@H](NC(=O)[C@H](CC(C)C)NC(=O)[C@H](Cc1c[nH]cn1)NC(=O)[C@H](Cc1ccccc1)NC(=O)[C@@H](CCSC)NC(=O)[C@@H](N)Cc1ccc(O)cc1)C(=O)N[C@@H](CC(=O)O)C(=O)O` (H-Y[dM]FHLMD-OH), the EC50 was 26.3 nM in [1] and 14.8 nM in [2]. Moreover, the Selectivity ratio in test [5] was 0.

Turning to `CCCCCCCCCCCCCCCC(=O)NCCCN1C(=O)CC(SC[C@H](NC(=O)[C@H](CC(=O)O)NC(=O)[C@H](CCSC)NC(=O)[C@H](CC(C)C)NC(=O)[C@H](Cc2c[nH]cn2)NC(=O)[C@H](Cc2ccccc2)NC(=O)[C@@H](CCSC)NC(=O)[C@@H](N)Cc2ccc(O)cc2)C(N)=O)C1=O` (stereo partly specified) (H-Y[dM]FHLMDC(X1)-NH2), the half-maximal effective concentration (EC50) in test [1] is 2.04 nM; in test [2], 22.4 nM; in [3] it was 51.3 nM; in test [4], 38 nM. Further, in test [5], the Selectivity ratio was determined as 1.06.

Turning to `C[C@H](NC(=O)CNC(=O)[C@@H](NC(=O)[C@H](Cc1ccccc1)NC(=O)CNC(=O)CNC[C@@H](N)Cc1ccccc1)[C@@H](C)O)C(=O)N[C@@H](CCCN=C(N)N)C(=O)N[C@@H](CCCCN)C(=O)N[C@@H](CO)C(=O)N[C@@H](C)C(=O)N[C@@H](CCCN=C(N)N)C(=O)N[C@@H](CCCCN)C(N)=O` (H-[X3]GFTGARKSARK-NH2), the Kb in [6] is 5.89 nM; in [9], 14.8 nM. Besides, the pEC50 entry in test [7] (HEK293) is “inactive”. For the same molecule, the EC50 in test [8] was 8.91 nM.

Take `C[C@H](NC(=O)CNC(=O)[C@@H](NC(=O)[C@H](Cc1ccccc1)NC(=O)CNC(=O)CNC(=O)[C@@H](N)Cc1ccccc1)[C@@H](C)O)C(=O)N[C@@H](CCCNC(=N)N)C(=O)N[C@@H](CCCCN)C(=O)N[C@@H](CO)C(=O)N[C@@H](C)C(=O)N[C@@H](CCCNC(=N)N)C(=O)N[C@@H](CCCCN)C(=O)N[C@@H](CSC1CC(=O)N(CCCC(=O)NCC(=O)N[C@@H](CCCCN)C(=O)NCC(=O)N[C@@H](CCCCN)C(=O)NCC(=O)N[C@@H](CCCCN)C(=O)NCC(=O)N[C@@H](CCCCN)C(=O)NCC(=O)N[C@@H](CCCCN)C(=O)NCC(=O)N[C@@H](CCCCN)C(N)=O)C1=O)C(N)=O` (stereo partly specified) (I: H-FGGFTGARKSARKC-NH2 / II: GKGKGKGKGKGK-NH2; linker I:14-II:N via X2): the EC50 in test [7] was 14.5 nM; in [8], 1.1 nM. The Selectivity Index in [10] was found to be 1.11.

On to H-FGAFTGARKSARK-NH2, for which the values for the EC50 in test [7] and in [8] were 28.8 nM and 13.2 nM, respectively. In test [10], the Selectivity Index was -0.21.

Take H-FGGFAGARKSARK-NH2: the EC50 in test [7] was 741 nM; in [8], 75.9 nM. In addition, the Selectivity Index in test [10] turned out to be 0.4.

With H-FGGFTAARKSARK-NH2, the values for the EC50 in test [7] and in [8] were 79.4 nM and 21.9 nM, respectively. For the same molecule, in test [10], the Selectivity Index turned out to be 0.04.

Take H-FGGFVGARKSARK-NH2: the EC50 in test [7] was 41.7 nM; in test [8], 11.5 nM. Moreover, in test [10], the Selectivity Index was determined as 0.09.

The EC50 is the concentration giving half of the maximal effect.

Source of the values: ChEMBL document CHEMBL4665800, “Biased Agonism at Nociceptin/Orphanin FQ Receptors: A Structure Activity Study on N/OFQ(1-13)-NH” (J Med Chem, 2020).
